# Screening results from PubChem BioAssay.
# Compounds with a hit are over-represented: about 4.1% of the library has one in this group of screens.
# KCC2 mod: modulates chloride dependent transport by human KCC2; 2.2% of 190,000 active; Q9H2X9; B-score of Tl+ flux slope (higher = more flux/activation; lower = inhibition) at 10 µM; KCC2 cells, thallium flux FluoZin-2 fluorescence;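 active = thallium flux slope and its plate-corrected score both differing from the plate sample mean at a set confidence after two filtering rounds, in either direction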;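 note: slope of fluorescence scaled to starting intensity during 10 to 20 s after thallium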
# KCNQ1 block: inhibitors of human KCNQ1 potassium channel. P51787. CHO-K1 KCNQ1, FluxOR thallium flux fluorescence; stronger effect = higher value. B-score at 10 µM. 1.3% of 310,000 active. AID 2642;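 active = compounds whose thallium flux B-score, printed positive for inhibition, exceeds three library SD while starting fluorescence stays within three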;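 note: channel opened by potassium depolarization with thallium stimulus after 20 min compound exposure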
# Target sequence (P51787 whole entry, looked up): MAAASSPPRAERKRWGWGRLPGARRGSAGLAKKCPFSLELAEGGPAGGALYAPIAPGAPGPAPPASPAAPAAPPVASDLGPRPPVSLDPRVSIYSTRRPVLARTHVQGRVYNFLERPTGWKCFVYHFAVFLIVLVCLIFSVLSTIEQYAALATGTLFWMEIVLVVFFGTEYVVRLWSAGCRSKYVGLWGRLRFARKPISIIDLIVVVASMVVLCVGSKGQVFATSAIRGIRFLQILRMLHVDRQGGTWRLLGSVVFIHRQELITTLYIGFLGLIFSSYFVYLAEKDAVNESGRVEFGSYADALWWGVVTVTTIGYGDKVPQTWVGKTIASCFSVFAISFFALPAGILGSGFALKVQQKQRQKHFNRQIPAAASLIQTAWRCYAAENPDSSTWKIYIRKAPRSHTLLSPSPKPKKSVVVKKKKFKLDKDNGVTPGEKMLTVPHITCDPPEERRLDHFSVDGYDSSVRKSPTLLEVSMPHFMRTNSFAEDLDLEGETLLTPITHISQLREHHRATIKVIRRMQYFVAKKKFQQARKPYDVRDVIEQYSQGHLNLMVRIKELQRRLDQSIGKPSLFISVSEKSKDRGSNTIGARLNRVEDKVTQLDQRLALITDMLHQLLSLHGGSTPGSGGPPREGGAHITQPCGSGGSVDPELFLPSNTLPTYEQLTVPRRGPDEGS
# KCNK3 block: human KCNK3 channel inhibition, primary screen. O14649. CHO-KCNK3 thallium flux, FluxOR fluorescence; stronger effect = lower value. B-score at 10 µM. 0.84% of 340,000 active;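 active = B-score under library mean minus 4 SD, starting fluorescence ratio at most library mean plus 5 SD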;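 note: more negative B-score means stronger inhibition of thallium flux through KCNK3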
# KCNQ1 act: human KCNQ1 channel potentiation or activation | 0.35% of 310,000 active | AID 2648 | B-score at 10 µM | CHO-K1 KCNQ1, thallium flux FluxOR fluorescence; stronger effect = higher value;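 active = fluorescence ratio B-score, a plate-corrected score, at least three library SD, with initial intensity B-score within 5 SD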
#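 Assay system: CHO-K1 cells stably expressing KCNQ1; Medium: assay buffer with matched DMSO; Also added: K+/Tl+ depolarizing stimulus; Dosing: single dose; Timing: dye 90 min, compound 20 min, room temperature; Measured by: kinetic FluxOR thallium fluorescence, 10-s 1-Hz baseline, 110-s post-stimulus read; Read-out: peak-minus-minimum fluorescence over initial fluorescence, negative-control normalized, B-scored.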
# KCNK9 inh: blocks the human KCNK9 two-pore domain potassium channel | 1.2% of 310,000 active | Q9NPC2 | HEK293 KCNK9, FluxOR thallium flux fluorescence; stronger effect = lower value | B-score at 10 µM | AID 488922;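 active = ratio B-score over 3 SD below the library mean, with starting fluorescence within 5 SD of its mean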;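 note: negative B-score means less thallium flux so channel inhibition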
# hERG rescue: hERG (human) protection from proarrhythmic block; CHO-hERG, FluxOR thallium flux, dofetilide IC70 present; activation (rescue from dofetilide block), less the hit threshold, % at 10 µM; 0.51% of 310,000 active; AID 1511; Q12809;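 active = activation above the mean of controls blocked by dofetilide plus 5 SD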;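 note: thallium influx through hERG after potassium depolarization seen as dye fluorescence rise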
# KCNK9 block conf: human KCNK9 inhibitor confirmation. shares compounds with KCNK9 inh. inhibition, % at 10 µM. 43% of 4,900 active. HEK293 KCNK9 cells, FluxOR thallium flux fluorescence. AID 492992;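 active = thallium signal inhibited by more than 5 SD of the compound-free buffer control wells, on both duplicate plates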;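 note: 0% = assay buffer control wells without compound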
# Kir21 sel: selectivity of KCNK9 modulators against mouse Kir2.1; shares compounds with KCNK9 inh; Kir2.1 cells, FluxOR thallium flux fluorescence; inhibition, % at 10 µM; 4% of 4,900 active; AID 492993;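 active = thallium signal drop more than 5 SD beyond the mean of the no-compound control wells, seen in both duplicate plates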;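 note: signal is fluorescence rise after thallium addition divided by baseline fluorescence; plate controls were assay buffer only for no effect and full block by chlorpromazine control for full effect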
# HEK293 Tl ctr: second check of KCNK9 modulator effects in non-induced HEK293 cells; 40% of 4,900 active; shares compounds with KCNK9 inh; inhibition, % at 10 µM; AID 492997; FluxOR thallium flux;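 active = thallium signal drop beyond 5 SD of the untreated control mean, on both duplicate plates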;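 note: plate controls were buffer only IC0 wells for no effect and SID17386958 at its maximal inhibitory level for full effect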
# KCNK3 inh conf: human KCNK3 channel inhibition, confirmation assay; shares compounds with KCNK3 block; CHO-KCNK3 thallium flux, FluxOR fluorescence; 0% buffer, 100% carvedilol maximal block; ratio percent of control, % at 10 µM; 99% of 2,400 active;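 active = ratio percent of control, averaged over triplicates, above buffer control mean plus 5 SD, cut at about 64% in these data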;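 note: ratio is the fluorescence rise from min to max over baseline after thallium stimulus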
# KCNK3 noninduced: activity in cells without induced KCNK3 expression. shares compounds with KCNK3 block. non-induced KCNK3 parental cells, FluxOR thallium flux; stronger effect = lower value. thallium flux ratio (lower = more inhibition) at 10 µM. 40% of 2,400 active;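 active = thallium flux ratio, averaged over three wells, more than 5 SD below the buffer control mean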;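 note: host cells are CHO cells without KCNK3 induction; ratio is peak minus trough fluorescence over baseline then normalized to buffer controls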
# An asterisk follows results filed as active; i = inactive; . = no result shown.
SMILES,KCC2 mod,KCNQ1 block,KCNK3 block,KCNQ1 act,KCNK9 inh,hERG rescue,KCNK9 block conf,Kir21 sel,HEK293 Tl ctr,KCNK3 inh conf,KCNK3 noninduced
COC(=O)CSc1nnc(-c2cccnc2)n1-c1cc(OC)cc(OC)c1,1.1,i,i,i,i,-10,.,.,.,.,.
COc1ccc(C2CC(c3ccc4ccccc4c3)=NN2C(=O)CNC2CCCCC2)cc1 (stereo not drawn),-2.3,i,-11*,i,-8.9*,-29,44%*,i,30%*,133*,i
O=C1CCCC2=C1C(c1ccccc1)C1C(=O)c3ccccc3C1=N2 (stereo not drawn),-0.61,i,i,i,i,-2,.,.,.,.,.
CCOC(=O)c1cnc2c(ccc3ccccc32)c1Cl,.,i,i,i,i,-6,.,.,.,.,.
Cn1cc(/C=N/n2cnc3scc(-c4ccc(Cl)cc4)c3c2=O)c2ccccc21,.,i,i,i,i,-5,i,i,i,.,.
COc1ccc(O)c(/C=N/Nc2nc(C)cc(-c3ccccc3)n2)c1,.,i,-10*,i,-15*,-13,51%*,i,23%*,120*,0.14*
Cc1cc(/C(N)=N/OC(=O)c2cccc(Cl)c2)no1,-0.02,i,i,i,i,-7,.,.,.,.,.
Cc1ccsc1CN(C)CC(=O)Nc1ccc([N+](=O)[O-])cc1Cl,.,i,-9.5*,i,-21*,-11,64%*,i,48%*,135*,0.13*
COc1ccc(NC(=O)/C(C#N)=C\c2ccc(N3CCOCC3)o2)cc1,i,10*,-12*,i,-8.7*,-22,48%*,36%*,76%*,132*,0.091*
COc1ccc(OC)c(NC(=O)CN(Cc2ccc(F)cc2)C2CCCCC2)c1,.,i,-8.8*,i,-14*,-19,69%*,i,48%*,56*,0.12*
C=CCn1c(C)cc(C(=O)CSc2nnc(-c3cccc(S(=O)(=O)N(CC)CC)c3)o2)c1C,.,i,i,i,i,-1,i,i,i,.,.
CN(C)CCOC(=O)C12CC3CC(CC(C3)C1)C2,1.3,i,i,i,i,-6,.,.,.,.,.
Cc1cccc(NC(=S)Nc2cccc(C(F)(F)F)c2)n1,2.4,i,i,i,i,-4,.,.,.,.,.
COc1ccc(-n2nc(C(=O)NCC(=O)Nc3cc(OC)ccc3OC)c3ccccc3c2=O)cc1,.,i,-11*,i,-14*,-4,i,i,i,89*,i
CSCc1cc(N(C)C)nc(SCc2ccc(Cl)c(Cl)c2)n1,-0.63,i,i,i,-10*,0,72%*,i,58%*,104*,0.15*
c1ccc(N2CCN(c3ncnc4sc5c(c34)CCC5)CC2)cc1,1.2,i,i,i,-15*,-6,46%*,i,44%*,119*,0.15*
Cc1cccc(OCC(=O)NC(C)C(=O)N/N=C/c2c(OCc3ccccc3)ccc3ccccc23)c1 (stereo not drawn),-0.96,i,-9.4*,i,-16*,-11,66%*,i,48%*,105*,i
O=S(=O)(c1ccccc1)N1CCN(C/C=C/c2ccccc2)CC1,.,i,i,i,i,-3,i,i,i,.,.
Cc1ccc(S(=O)(=O)Nc2cccc(C(=O)NCc3cccnc3)c2)cc1F,.,i,i,i,i,-12,.,.,.,.,.
CN(C)c1ccc(/C=C2\C(=O)N(c3ccc([N+](=O)[O-])cc3)N=C2N2CCOCC2)cc1,0.33,.,.,.,.,.,.,.,.,.,.
CCOCC(=O)Nc1cc(C(F)(F)F)ccc1Oc1cccc(Br)c1,1.7,i,i,i,-12*,-4,74%*,i,54%*,99*,i
CCC(C)(C)n1nnnc1C(c1cc2cc(C)ccc2[nH]c1=O)N1CCCC1 (stereo not drawn),-0.015,i,i,i,i,-6,.,.,.,.,.
CC(C)N(Cc1nc(-c2ccc(Cl)cc2)no1)C(=O)CCC1CCCC1,-0.35,i,-11*,i,-14*,-20,66%*,i,42%*,118*,i
Clc1ccc(OCCSc2ncccn2)c2ccccc12,-0.77,i,i,i,-8.4*,-16,i,i,50%*,106*,i
CCCCCOC(=O)c1ccc(NC(=O)c2ccco2)cc1,-0.047,i,i,i,-12*,-7,49%*,i,i,123*,0.15*
SMILES,KCC2 mod,KCNQ1 block,KCNK3 block,KCNQ1 act,KCNK9 inh,hERG rescue,KCNK9 block conf,Kir21 sel,HEK293 Tl ctr,KCNK3 inh conf,KCNK3 noninduced
O=C(NN=C1CCCC1)c1[nH]c2ccc(Br)cc2c1-c1ccccc1,-0.61,7*,i,i,-8.7*,-16,i,i,i,91*,i
CC(NC(=O)c1ccc(CS(=O)(=O)c2cccc(C(F)(F)F)c2)o1)c1ccc2c(c1)OCCO2 (stereo not drawn),0.17,i,i,i,i,-12,i,i,i,.,.
CCCCOc1ccccc1NC(=O)c1ccco1,-0.15,i,i,i,i,-6,.,.,.,.,.
COC(=O)c1ccc(N2CCN(C(C)=O)CC2)c(NC(=O)c2cccnc2)c1,-0.048,i,i,i,i,-3,.,.,.,.,.
CCCN(CCC)C(=O)Cn1c(=O)c2ccccc2n2c(=S)sc(-c3ccccc3C)c12,-0.00022,i,i,i,i,-1,i,i,i,.,.
COC(=O)COc1ccc(/C=N/NC(=O)CN(c2ccccc2OC)S(=O)(=O)c2ccccc2)cc1,.,i,-16*,i,-13*,-22,i,i,i,116*,0.14*
CC(C)c1ccccc1NC(=O)COC(=O)c1c2c(nc3ccccc13)CCN(Cc1ccccc1)C2,-1.2,i,-9.7*,i,-12*,-34,66%*,i,i,132*,0.14*
